The values below come from ChEMBL document CHEMBL4184153, “Optimization of a series of heterocycles as survival motor neuron gene transcription enhancers” (Bioorg Med Chem Lett, 2017).

Values after ≈ are worked out from the molar mass of the structure shown. Active and inactive are the calls of the source. No cut-off for these calls is given here.

A short description of series [1]: Activation of SMN2 gene (unknown origin) transcription in HEK293 cells expressing SMN2-luc assessed as increase in SMN2 mRNA level after 24 hrs by luciferase reporter gene assay. The note with it: HEK293, 24 h. The format is cell-based. The gist of the method: (§1)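 Luciferase reporter read-out of SMN2 expression; compounds tested at various concentrations (0.1 – 50 μM) against 0.1% DMSO controls. Dose-response curves fitted to give EC50 and percent maximum increase in SMN2 expression; values mean ± S.E.M.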

The subject of series [2] is HEK293. Kind of series: Activation of SMN2 gene (unknown origin) transcription in HEK293 cells expressing SMN2-luc assessed as increase in SMN2 mRNA level at 0.1 to 50 uM after 24 hrs by luciferase reporter gene assay relative to control. The class given is cell-based. A digest of the protocol: as §1
In general terms: Reporter assays use an easily measured gene product as a stand-in for the process of interest.

The nature of series [3]: Aqueous solubility of the compound at pH 7.4. The format is physicochemical. The note with it: aqueous medium.
A further series deals with Mus musculus. Kind of series: Increase in life span of SMNdelta7 SMA mouse model assessed as median survival days at 20 mg/kg, ip, administered once daily beginning at PND2 (reference value: 6 days).
Series [4] is described as follows: Half life in mouse microsomes. The format is ADME, Microsome.
The test system of series [5] is HEK293. Kind of series: Activation of SMN1 gene (unknown origin) transcription in HEK293 cells assessed as increase in SMN1 exon 7 transcript level after 24 hrs by qRT-PCR analysis. The format is cell-based. In general terms: In qPCR the cycle at which signal appears reflects the starting amount.
The test system of series [6] is HEK293. Kind of series: Activation of SMN2 gene (unknown origin) transcription in HEK293 cells expressing SMN2-luc assessed as increase in SMN2 mRNA level after 24 hrs by qRT-PCR analysis. The class given is cell-based.
The species entered for series [7] is Homo sapiens. The series is described as follows: Increase in SMN2 mRNA expression in SMA derived human fibroblasts assessed as increase in SMN protein level.
The species entered for series [8] is Homo sapiens. Kind of series: Increase in SMN2 mRNA expression in SMA derived human fibroblasts assessed as increase in SMN protein aggregates (Gems).
The target in series [9] is Survival motor neuron protein (Homo sapiens, UniProt Q16637). The series is described as follows: Stabilization of human SMN protein expressed in HEK293 cells expressing SMN2 promoter after 24 hrs by luciferase reporter gene assay. The format is cell-based.

By EC50 is commonly meant the concentration at which the effect is half-maximal. Usually Emax stands for the size of the effect at its maximum, as opposed to the concentration needed. The term solubility denotes the concentration that dissolves in the medium under given conditions. The term half-life denotes how long it takes for the measured level to halve.

Sequence of Survival motor neuron protein (Q16637 whole entry): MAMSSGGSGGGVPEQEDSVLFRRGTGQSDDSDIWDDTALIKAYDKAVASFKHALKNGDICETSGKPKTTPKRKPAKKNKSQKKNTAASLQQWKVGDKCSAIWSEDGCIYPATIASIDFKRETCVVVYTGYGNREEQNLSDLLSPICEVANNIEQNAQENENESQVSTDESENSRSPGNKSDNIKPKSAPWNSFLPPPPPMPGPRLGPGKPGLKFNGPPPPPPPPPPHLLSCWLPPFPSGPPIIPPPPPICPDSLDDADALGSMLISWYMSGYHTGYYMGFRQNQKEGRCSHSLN

On to `CCCN1C(=O)Nc2cc(OC)c(OC)c(OC)c2C1c1cccc(Cl)c1` (stereo not given), for which the half-maximal effective concentration (EC50) in series [1] was determined as 5.2 µM. The maximum response (Emax) in the series on HEK293 [2] was 100%.

Take `COc1cc2c(c(OC)c1OC)C(c1ccc(F)c(F)c1)CC(=O)N2` (stereo not given): the result in the series on HEK293 [2] was inactive.

Turning to `COc1cc2c(c(OC)c1)C(c1cc(Br)ccc1F)CC(=O)N2` (stereo not given), the outcome in the series on HEK293 [2] was inactive.

With `COc1cc2c(c(OC)c1OC)C(c1cc(Cl)ccc1F)NC(=O)N2` (racemic), the concentration in solution in series [3] (solubility) came to 91 µM (≈ 33.4 µg/mL). The median survival in the series on Mus musculus worked out at 15 days. In addition, in series [4], the half-life was 20 min. Moreover, the EC50 in series [1] was 4.1 µM. The result with HEK293 [5] and in the series on HEK293 [6] was Active. For the same molecule, the Emax with HEK293 [2] is 263%. Besides, the fold change (FC) in the series filed under Homo sapiens [7] and in the series filed under Homo sapiens [8] was 2 each time.

As to `COc1cc2c(c(OC)c1OC)C(c1cc(-c3ccccc3)ccc1F)NC(=O)N2` (stereo not given), the result with HEK293 [2] was inactive.

With `COc1cc2c(c(OC)c1OC)C(c1cc(Br)ccc1F)CC(=O)N2` (stereo not given), the solubility in series [3] is less than 1 µM. Further, the 50% effective concentration (EC50) in series [1] was determined as 8.3 µM. In addition, in the series on HEK293 [2], the Emax was 186%.

Consider `COc1cc2c(c(OC)c1OC)C(c1ccc(Cl)cc1)NC(=O)N2` (stereo not given), for which the EC50 in series [1] was determined as 6.6 µM. In addition, the maximum response (Emax) in the series with HEK293 [2] is 150%.

With `COc1ccc(C2NC(=O)Nc3cc(OC)c(OC)c(OC)c32)cc1` (stereo not given), the result in the series on HEK293 [2] was inactive.

As to `COc1cc2c(c(OC)c1OC)C(c1cc(Cl)ccc1F)OCC(=O)N2` (stereo not given), the concentration in solution in series [3] (solubility) came to 58 µM (≈ 22.1 µg/mL). In series [4], this molecule displayed a half-life of 3 min. The EC50 in [1] stood at 5.9 µM. The maximum response (Emax) in the series on HEK293 [2] stood at 150%.

Turning to `COc1cc2c(c(OC)c1OC)C(c1cc(Cl)ccc1F)OC(C)C(=O)N2` (mixture of isomers), the EC50 in [1] was 2.6 µM. For the same molecule, the Emax in the series on HEK293 [2] was determined as 125%.

With `COc1cc2c(c(OC)c1OC)C(c1cc(Br)ccc1F)C(C)C(=O)N2` (mixture of isomers), the outcome in the series with HEK293 [2] was inactive.

Take `COc1cc2c(c(OC)c1OC)C(c1cccc(Cl)c1Cl)CC(=O)N2` (stereo not given): the outcome in the series on HEK293 [2] was inactive.

Consider `COc1cc2c(c(OC)c1OC)C(c1cc(Cl)ccc1F)=NCC(=O)N2`, for which the EC50 in series [1] worked out at 8.4 µM. In the series on HEK293 [2], the Emax was 125%.

Take `COc1cc(Cl)ccc1C1NC(=O)Nc2cc(OC)c(OC)c(OC)c21` (stereo not given): in series [1], the EC50 was found to be 7.8 µM. In addition, the maximal response (Emax) in the series on HEK293 [2] came to 200%.

For `COc1cc2c(c(OC)c1OC)C(c1cc(C)ccc1F)NC(=O)N2` (stereo not given), the concentration for a half-maximal effect (EC50) in series [1] worked out at 4.3 µM. Further, in the series on HEK293 [2], the maximal effect (Emax) was 125%.

For the molecule `COc1cc2c(c(OC)c1OC)C(c1ccccc1F)N(C)C(=O)N2` (stereo not given), the half-maximal effective concentration (EC50) in [1] fell in the range of 6 to 10 µM. Further, the maximal response (Emax) in the series with HEK293 [2] was in the range of 100 to 180%.

`COc1cc2c(c(OC)c1OC)C(c1ccccc1F)CC(=O)N2` (stereo not given): in the series with HEK293 [2], the result was inactive.

For `COc1cc2c(c(OC)c1OC)C(c1ccc(Cl)cc1F)NC(=O)N2` (stereo not given), the EC50 in [1] came out at 6.3 µM. In addition, the maximal effect (Emax) in the series on HEK293 [2] was 150%.

`COc1cc2c(c(OC)c1OC)C(c1cc(C#N)ccc1F)NC(=O)N2` (stereo not given): the outcome with HEK293 [2] was inactive.

With `COc1cc2c(c(OC)c1OC)C(C)(c1cc(Cl)ccc1F)OCC(=O)N2` (stereo not given), the outcome with HEK293 [2] was inactive.

With `COc1cc2c(c(OC)c1OC)C(c1cc(Br)ccc1F)CC(=O)N2C` (stereo not given), the outcome in the series on HEK293 [2] was inactive.

On to `COc1cc2c(c(OC)c1OC)C(c1ccc(Cl)cc1Cl)CC(=O)N2` (stereo not given), for which the result with HEK293 [2] was inactive.

As for `COc1ccc(Cl)cc1C1NC(=O)Nc2cc(OC)c(OC)c(OC)c21` (stereo not given), the EC50 in series [1] turned out to be 3.6 µM. The Emax in the series on HEK293 [2] is 225%.

With `COc1cc2c(c(OC)c1OC)C(c1cc(Cl)ccc1F)OCC(=O)N2C` (stereo not given), the result in the series with HEK293 [2] was inactive.

On to `COc1cc2c(c(OC)c1OC)C(c1cccc(Br)c1)CC(=O)N2` (stereo not given), for which the outcome in the series on HEK293 [2] was inactive.

On to `COc1ccc(F)c(C2NC(=O)Nc3cc(OC)c(OC)c(OC)c32)c1` (stereo not given), for which the outcome in the series with HEK293 [2] was inactive.

With `COc1cc2c(c(OC)c1OC)C(c1ccc(Cl)c(Cl)c1)CC(=O)N2` (stereo not given), the outcome in the series on HEK293 [2] was inactive.

`COc1cc2c(c(OC)c1OC)C(c1cccc(F)c1)NC(=O)N2` (stereo not given): the 50% effective concentration (EC50) in series [1] came out at 25 µM. In the series on HEK293 [2], the Emax worked out at 150%.

As to `COc1cc2c(c(OC)c1OC)C(c1cc(C(N)=O)ccc1F)CC(=O)N2` (stereo not given), the result with HEK293 [2] was inactive.

Consider `COc1cc2c(c(OC)c1OC)C(c1ccccc1Cl)NC(=O)N2` (stereo not given), for which the result in the series with HEK293 [2] was inactive.

For `COc1cc2c(c(OC)c1OC)C(c1ccc(F)cc1)NC(=O)N2` (stereo not given), the EC50 in series [1] worked out at 14 µM. Moreover, the Emax in the series on HEK293 [2] was determined as 150%.

For `COc1cc2c(c(OC)c1OC)C(c1cc([N+](=O)[O-])ccc1F)CC(=O)N2` (stereo not given), in the series with HEK293 [2], the result was inactive.

Consider `COc1ccc2c(c1OC)C(c1cc(Br)ccc1F)CC(=O)N2` (stereo not given), for which, in the series with HEK293 [2], the outcome was inactive.

As to `COc1cc2c(c(OC)c1OC)C(c1cc(F)ccc1F)NC(=O)N2` (stereo not given), the concentration giving a half-maximal response (EC50) in series [1] is 17 µM. The Emax in the series with HEK293 [2] came out at 100%.

With `COc1cc2c(c(OC)c1OC)C(c1cc(C#N)ccc1F)CC(=O)N2` (stereo not given), the result in the series with HEK293 [2] was inactive.

In the case of `CC(C)c1cc(C(=O)Nc2ccc(F)c(Cl)c2)no1`, the Emax in the series with HEK293 [2] came out at 242%. For the same molecule, in series [9], it took 1.8 µM to reach a half-maximal effect (EC50).

In the case of `COc1cc2c(c(OC)c1OC)C(c1cc(Cl)ccc1F)CC(=O)N2` (stereo not given), the EC50 in [1] is 12 µM. Also, in the series on HEK293 [2], the maximal response (Emax) turned out to be 150%.

As to `COc1cc2[nH]c(=O)nc(-c3cc(Cl)ccc3F)c2c(OC)c1OC`, the result with HEK293 [2] was inactive.

On to `COc1cc2c(c(OC)c1OC)C(c1cc(Cl)ccc1F)OC(=O)N2` (stereo not given), for which, in the series on HEK293 [2], the Emax stood at 125%.

In the case of `COc1cc2c(c(OC)c1OC)C(c1cc(F)ccc1F)CC(=O)N2` (stereo not given), the outcome in the series with HEK293 [2] was inactive.

For the molecule `COc1ccccc1C1NC(=O)Nc2cc(OC)c(OC)c(OC)c21` (stereo not given), the result with HEK293 [2] was inactive.

With `COc1cccc(C2NC(=O)Nc3cc(OC)c(OC)c(OC)c32)c1` (stereo not given), the EC50 in series [1] amounted to 18 µM. Further, in the series with HEK293 [2], the Emax amounted to 100%.
